From ChEMBL document CHEMBL4364256, “Design, synthesis and biological evaluation of antimicrobial diarylimine and -amine compounds targeting the interaction between the bacterial NusB and NusE proteins” (Eur J Med Chem, 2019)
In brackets after ≈: the same amount, converted by molar mass.

Assays:
Acinetobacter baumannii = assay: Antimicrobial activity against Acinetobacter baumannii ATCC 19606 incubated for 20 hrs by microdilution method; format: functional; settings: ATCC 19606 = CIP 70.34 = JCM 6841, 20 h
Summary of the method: (§1)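 Broth microdilution MIC testing done following CLSI guidelines.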

Bacillus subtilis = assay: Inhibition of N-terminal LgBiT-fused Bacillus subtilis NusB expressed in Escherichia coli BL21(DE3)pLysS interaction with C- terminal SmBiT-fused Bacillus subtilis NusE expressed in Escherichia coli BL21(DE3)pLysS at 100 uM preincubated for 10 mins followed by NusE addition and measured after 10 mins by nano-glo luciferase assay relative to control
Summary of the method: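 NusB and NusE were mixed 1:1 at 1 µM in PBS, with compound at 100 µM. The read-out was percent inhibition of the NusB-NusE interaction.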

Streptococcus pneumoniae = assay: Antimicrobial activity against Streptococcus pneumoniae ATCC 49619 incubated for 20 hrs by microdilution method; format: functional; settings: ATCC 49619, 20 h; summary of the method: as §1
Staphylococcus aureus [1] = assay: microbe, parasite or virus in culture; settings: ATCC 25923, 20 h
Pseudomonas aeruginosa = assay: Antimicrobial activity against Pseudomonas aeruginosa ATCC 27853 incubated for 20 hrs by microdilution method; format: functional; settings: ATCC 27853, 20 h; summary of the method: as §1
Enterococcus faecium = assay: Antimicrobial activity against Enterococcus faecium ATCC 19433 incubated for 20 hrs by microdilution method; format: functional; settings: ATCC 19433, 20 h; summary of the method: as §1
[2] = microbe, parasite or virus in culture; settings: Enterobacter cloacae, ATCC 13047, 20 h
Staphylococcus aureus [3] = assay: microbe, parasite or virus in culture; settings: ATCC 29213, 20 h
Staphylococcus aureus [4] = assay: Antimicrobial activity against CA-methicillin-resistant Staphylococcus aureus W47 ST30 incubated for 20 hrs by microdilution method; format: functional; settings: W47 ST30, 20 h
Summary of the method: (§2)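 MIC determined by microdilution following Clinical & Laboratory Standards Institute (CLSI) guidelines, read in µg/mL, against a panel of hospital- and community-acquired MRSA strains.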

Staphylococcus aureus [5] = assay: Antimicrobial activity against Staphylococcus aureus ST22 11B086169 incubated for 20 hrs by microdilution method; format: functional; settings: ST22 11B086169, 20 h; summary of the method: as §2
Staphylococcus aureus [6] = assay: Antimicrobial activity against Staphylococcus aureus ST239 incubated for 20 hrs by microdilution method; format: functional; settings: CN79, 20 h; summary of the method: as §2
Staphylococcus aureus [7] = assay: Antimicrobial activity against CA-methicillin-resistant Staphylococcus aureus W4 ST338 incubated for 20 hrs by microdilution method; format: functional; settings: W4 ST338, 20 h; summary of the method: as §2
Staphylococcus aureus [8] = assay: Antimicrobial activity against Staphylococcus aureus ATCC BAA43 incubated for 20 hrs by microdilution method; format: functional; settings: ATCC BAA43, 20 h; summary of the method: as §2
Staphylococcus aureus [9] = assay: Antimicrobial activity against Staphylococcus aureus HA W235 ST5 incubated for 20 hrs by microdilution method; format: functional; settings: HA W235 ST5, 20 h; summary of the method: as §2
Staphylococcus aureus [10] = assay: Antimicrobial activity against Staphylococcus aureus USA300/ST8 incubated for 20 hrs by microdilution method; settings: USA300 ST8, 20 h
Streptococcus agalactiae = assay: Antimicrobial activity against Streptococcus agalactiae ATCC 12386 incubated for 20 hrs by microdilution method; format: functional; settings: ATCC 12386, 20 h; summary of the method: as §1
Staphylococcus aureus [11] = assay: Antimicrobial activity against CA-methicillin-resistant Staphylococcus aureus W48 ST217 incubated for 20 hrs by microdilution method; settings: W48 ST217, 20 h
Staphylococcus aureus [12] = assay: Antimicrobial activity against Staphylococcus aureus HA W231 ST45 incubated for 20 hrs by microdilution method; format: functional; settings: HA W231 ST45, 20 h; summary of the method: as §2
[13] = test system: Staphylococcus epidermidis; assay: Antimicrobial activity against Staphylococcus epidermidis ATCC 12228 incubated for 20 hrs by microdilution method; format: functional; settings: ATCC 12228, 20 h; summary of the method: as §1
[14] = Antimicrobial activity against Staphylococcus saprophyticus ATCC 15305 incubated for 20 hrs by microdilution method; format: functional, Staphylococcus saprophyticus subsp. saprophyticus; settings: ATCC 15305, 20 h; summary of the method: as §1
Staphylococcus aureus [15] = assay: Antimicrobial activity against Staphylococcus aureus ATCC BAA44 incubated for 20 hrs by microdilution method; format: functional; settings: ATCC BAA44, 20 h; summary of the method: as §2
[16] = test system: Enterococcus casseliflavus; assay: Antimicrobial activity against Enterococcus casseliflavus ATCC 25788 incubated for 20 hrs by microdilution method; format: functional; settings: ATCC 25788, 20 h; summary of the method: as §1
Staphylococcus aureus [17] = assay: Antimicrobial activity against CA-methicillin-resistant Staphylococcus aureus W45 ST59 incubated for 20 hrs by microdilution method; settings: W45 ST59, 20 h
Streptococcus pyogenes = assay: Antimicrobial activity against Streptococcus pyogenes ATCC 19615 incubated for 20 hrs by microdilution method; format: functional; settings: ATCC 19615, 20 h; summary of the method: as §1
Staphylococcus aureus [18] = assay: Antimicrobial activity against CA-methicillin-resistant Staphylococcus aureus W46 ST59 incubated for 20 hrs by microdilution method; settings: W46 ST59, 20 h

| SMILES | MIC (Acinetobacter baumannii) [µg/mL] | inhibition (Bacillus subtilis) [%] | MIC (Streptococcus pneumoniae) [µg/mL] | MIC (Staphylococcus aureus [1]) [µg/mL] | MIC (Pseudomonas aeruginosa) [µg/mL] | MIC (Enterococcus faecium) [µg/mL] | MIC [2] [µg/mL] | MIC (Staphylococcus aureus [3]) [µg/mL] | other results |
| --- | --- | --- | --- | --- | --- | --- | --- | --- | --- |
| O=[N+]([O-])c1ccc(O)c(/C=N/c2ccccc2O)c1 | 128 (≈ 496 µM) | 57.7 | 64 (≈ 248 µM) | 4 (≈ 15.5 µM) | > 256 | > 256 | > 256 | 16 (≈ 62 µM) |  |
| O=C(O)c1cn(C2CC2)c2cc(N3CCNCC3)c(F)cc2c1=O [CIPROFLOXACIN] | 2 (≈ 6.04 µM) |  |  | 0.5 to 1 (≈ 1.51 to 3.02 µM) |  | 4 (≈ 12.1 µM) |  | 0.5 to 1 (≈ 1.51 to 3.02 µM) | MIC (Staphylococcus aureus [4]): 0.5 µg/mL (≈ 1.51 µM); MIC (Staphylococcus aureus [5]): 4 µg/mL (≈ 12.1 µM); MIC (Staphylococcus aureus [6]): 4 µg/mL (≈ 12.1 µM); MIC (Staphylococcus aureus [7]): 0.5 µg/mL (≈ 1.51 µM); MIC (Staphylococcus aureus [8]): 2 µg/mL (≈ 6.04 µM); MIC (Staphylococcus aureus [9]): 4 µg/mL (≈ 12.1 µM); MIC (Staphylococcus aureus [10]): 4 µg/mL (≈ 12.1 µM); MIC (Streptococcus agalactiae): 4 µg/mL (≈ 12.1 µM); MIC (Staphylococcus aureus [11]): 4 µg/mL (≈ 12.1 µM); MIC (Staphylococcus aureus [12]): 2 µg/mL (≈ 6.04 µM); MIC [13]: 0.0625 µg/mL (≈ 0.189 µM); MIC [14]: 0.5 µg/mL (≈ 1.51 µM); MIC (Staphylococcus aureus [15]): 4 µg/mL (≈ 12.1 µM); MIC [16]: 4 µg/mL (≈ 12.1 µM); MIC (Staphylococcus aureus [17]): 0.25 µg/mL (≈ 0.754 µM); MIC (Streptococcus pyogenes): 0.5 µg/mL (≈ 1.51 µM); MIC (Staphylococcus aureus [18]): 0.25 µg/mL (≈ 0.754 µM) |
| O=[N+]([O-])c1ccc(O)c(CNc2ccccc2O)c1 | 128 (≈ 492 µM) | 81.5 | 64 (≈ 246 µM) | 16 (≈ 61.5 µM) | 256 (≈ 984 µM) | 256 (≈ 984 µM) | 256 (≈ 984 µM) | 32 (≈ 123 µM) |  |
| O=C(O)c1cccc(/N=C/c2cc([N+](=O)[O-])ccc2O)c1 | 64 (≈ 224 µM) | 78.5 | 16 (≈ 55.9 µM) | 4 (≈ 14 µM) | > 256 | > 256 | > 256 | 16 (≈ 55.9 µM) |  |
| O=C(O)c1cccc(NCc2cc([N+](=O)[O-])ccc2O)c1 | > 256 | 50.8 | > 256 | > 256 | > 256 | > 256 | > 256 | > 256 |  |
| C#Cc1cccc(/N=C/c2cc([N+](=O)[O-])ccc2OC)c1 | > 256 | 40.4 | > 256 | > 256 | > 256 | > 256 | > 256 | > 256 |  |
| O=[N+]([O-])c1ccc(O)c(/C=N/c2cccc(O)c2)c1 | > 256 | 96.3 | 256 (≈ 991 µM) | 16 (≈ 62 µM) | > 256 | > 256 | > 256 | 64 (≈ 248 µM) |  |
| O=[N+]([O-])c1ccc(O)c(/C=N/c2ccccc2)c1 | 256 (≈ 1060 µM) | 39.2 | 32 (≈ 132 µM) | 4 (≈ 16.5 µM) | > 256 | > 256 | > 256 | 16 (≈ 66.1 µM) |  |
| C#Cc1cccc(NCc2cc([N+](=O)[O-])ccc2OC)c1 | > 256 | 56.1 | > 256 | > 256 | > 256 | > 256 | > 256 | > 256 |  |
| C#Cc1cccc(NCc2cc([N+](=O)[O-])ccc2O)c1 | 128 (≈ 477 µM) | 47.7 | 8 (≈ 29.8 µM) | 16 (≈ 59.6 µM) | > 256 | 16 (≈ 59.6 µM) | > 256 | 16 (≈ 59.6 µM) |  |
